Measured values from ChEMBL document CHEMBL1781959, “Synthesis and in vitro antitumor activity of substituted quinazoline and quinoxaline derivatives: search for anticancer agent” (Eur J Med Chem, 2011).

What was measured:
Type in all cases: functional
SF-268 = assay: Anticancer activity against human SF268 cells assessed as cell growth promotion at 10^-5 M after 48 hrs by SRB assay relative to control
SF-295 = assay: Anticancer activity against human SF295 cells assessed as cell growth promotion at 10^-5 M after 48 hrs by SRB assay relative to control
SF-539 = assay: Anticancer activity against human SF539 cells assessed as cell growth promotion at 10^-5 M after 48 hrs by SRB assay relative to control
SNB-19 = assay: Anticancer activity against human SNB19 cells assessed as cell growth promotion at 10^-5 M after 48 hrs by SRB assay relative to control
LOX IMVI = assay: Anticancer activity against human LOXIMVI cells assessed as cell growth promotion at 10^-5 M after 48 hrs by SRB assay relative to control
Malme-3M = assay: Anticancer activity against human MALME-3M cells assessed as cell growth promotion at 10^-5 M after 48 hrs by SRB assay relative to control
CCRF-CEM = assay: Anticancer activity against human CCRF-CEM cells assessed as cell growth promotion at 10^-5 M after 48 hrs by SRB assay relative to control
M14 = assay: Anticancer activity against human M14 cells assessed as cell growth promotion at 10^-5 M after 48 hrs by SRB assay relative to control
MDA-MB-435 = assay: Anticancer activity against human MDA-MB-435 cells assessed as cell growth promotion at 10^-5 M after 48 hrs by SRB assay relative to control
SK-MEL-28 = assay: Anticancer activity against human SK-MEL-28 cells assessed as cell growth promotion at 10^-5 M after 48 hrs by SRB assay relative to control
SK-MEL-5 = assay: Anticancer activity against human SK-MEL-5 cells assessed as cell growth promotion at 10^-5 M after 48 hrs by SRB assay relative to control
IGROV-1 = assay: Anticancer activity against human IGROV1 cells assessed as cell growth promotion at 10^-5 M after 48 hrs by SRB assay relative to control
OVCAR-3 = assay: Anticancer activity against human OVCAR3 cells assessed as cell growth promotion at 10^-5 M after 48 hrs by SRB assay relative to control
OVCAR-5 = assay: Anticancer activity against human OVCAR5 cells assessed as cell growth promotion at 10^-5 M after 48 hrs by SRB assay relative to control
SK-OV-3 = assay: Anticancer activity against human SKOV3 cells assessed as cell growth promotion at 10^-5 M after 48 hrs by SRB assay relative to control
ACHN = assay: Anticancer activity against human ACHN cells assessed as cell growth promotion at 10^-5 M after 48 hrs by SRB assay relative to control
CAKI-1 = assay: Anticancer activity against human Caki1 cells assessed as cell growth promotion at 10^-5 M after 48 hrs by SRB assay relative to control
RXF 393 = assay: Anticancer activity against human RXF393 cells assessed as cell growth promotion at 10^-5 M after 48 hrs by SRB assay relative to control
SN12C = assay: Anticancer activity against human SN12C cells assessed as cell growth promotion at 10^-5 M after 48 hrs by SRB assay relative to control
TK-10 = assay: Anticancer activity against human TK10 cells assessed as cell growth promotion at 10^-5 M after 48 hrs by SRB assay relative to control
UO-31 = assay: Anticancer activity against human UO31 cells assessed as cell growth promotion at 10^-5 M after 48 hrs by SRB assay relative to control
DU-145 = assay: Anticancer activity against human DU145 cells assessed as cell growth promotion at 10^-5 M after 48 hrs by SRB assay relative to control
MCF7 = assay: Anticancer activity against human MCF7 cells assessed as cell growth promotion at 10^-5 M after 48 hrs by SRB assay relative to control
HL-60(TB) = assay: Anticancer activity against human HL-60(TB) cells assessed as cell growth promotion at 10^-5 M after 48 hrs by SRB assay relative to control
In short: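 NCI-60 single-dose screen: compound at 10^-5 M, 48 h at 37 °C, 5% CO2; cells grown in RPMI 1640 with 5% FBS and 2 mM L-glutamine, pre-incubated 24 h before dosing. Adherent cells fixed with cold TCA; endpoint is sulforhodamine B protein staining. Percent growth of treated cells is reported relative to untreated control.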

K562 = assay: Anticancer activity against human K562 cells assessed as cell growth promotion at 10^-5 M after 48 hrs by SRB assay relative to control
MOLT-4 = assay: Anticancer activity against human MOLT4 cells assessed as cell growth promotion at 10^-5 M after 48 hrs by SRB assay relative to control
MDA-MB-231 = assay: Anticancer activity against human MDA-MB-231 cells assessed as cell growth promotion at 10^-5 M after 48 hrs by SRB assay relative to control
[1] = Anticancer activity against human Hs 578T cells assessed as cell growth promotion at 10^-5 M after 48 hrs by SRB assay relative to control
T47D = assay: Anticancer activity against human T47D cells assessed as cell growth promotion at 10^-5 M after 48 hrs by SRB assay relative to control
MDA-MB-468 = assay: Anticancer activity against human MDA-MB-468 cells assessed as cell growth promotion at 10^-5 M after 48 hrs by SRB assay relative to control
EKVX = assay: Anticancer activity against human EKVX cells assessed as cell growth promotion at 10^-5 M after 48 hrs by SRB assay relative to control
NCI-H23 = assay: Anticancer activity against human NCI-H23 cells assessed as cell growth promotion at 10^-5 M after 48 hrs by SRB assay relative to control
NCI-H460 = assay: Anticancer activity against human NCI-H460 cells assessed as cell growth promotion at 10^-5 M after 48 hrs by SRB assay relative to control
HCC 2998 = assay: Anticancer activity against human HCC2998 cells assessed as cell growth promotion at 10^-5 M after 48 hrs by SRB assay relative to control
HCT-116 = assay: Anticancer activity against human HCT116 cells assessed as cell growth promotion at 10^-5 M after 48 hrs by SRB assay relative to control
HT-29 = assay: Anticancer activity against human HT-29 cells assessed as cell growth promotion at 10^-5 M after 48 hrs by SRB assay relative to control
KM12 = assay: Anticancer activity against human KM12 cells assessed as cell growth promotion at 10^-5 M after 48 hrs by SRB assay relative to control
A498 = assay: Anticancer activity against human A498 cells assessed as cell growth promotion at 10^-5 M after 48 hrs by SRB assay relative to control

Row | Structure (SMILES) | Activity (SF-268) | Activity (SF-295) | Activity (SF-539) | Activity (SNB-19) | Activity (LOX IMVI) | Activity (Malme-3M) | Activity (CCRF-CEM) | Activity (M14) | Activity (MDA-MB-435) | Activity (SK-MEL-28) | Activity (SK-MEL-5) | Activity (IGROV-1) | Activity (OVCAR-3) | Activity (OVCAR-5) | Activity (ACHN) | Activity (CAKI-1) | Activity (RXF 393) | Activity (SN12C) | Activity (TK-10) | Activity (UO-31) | also measured
1 | O=C(Nc1ccccc1C(=O)Nc1ccc(/C=C/c2ccc(Cl)cc2)cc1)c1ccccc1 | 82.84% | 52.07% | 91.8% | 74.25% | 74.93% | 91.75% | 52.41% | 78.5% | 82.15% | 101% | 82.15% | 89.85% | 86.93% | 123% | 82.68% | 90.6% | 82.15% | 79.73% | 123% | 52.88% | Activity (SK-OV-3): 95.35%; Activity (DU-145): 107%; Activity (MCF7): 82.72%; Activity (HL-60(TB)): 94.11%; Activity (K562): 57.81%; Activity (MOLT-4): 59.17%; Activity (MDA-MB-231): 81.11%; Activity [1]: 67.95%; Activity (T47D): 82.14%; Activity (MDA-MB-468): 83.46%; Activity (EKVX): 86.68%; Activity (NCI-H23): 73.51%; Activity (NCI-H460): 72.92%; Activity (HCC 2998): 78.38%; Activity (HCT-116): 49.35%; Activity (HT-29): 89.94%; Activity (KM12): 64.38%
2 | N#Cc1ccc(/C=C/c2nc3ccccc3nc2SCc2nc3ccccc3[nH]2)cc1 | 109% | 127% | 125% | 100% | 100% | 90.35% | 93.78% | 99.32% | 109% | 88.08% | 101% | 103% | 110% | 104% | 100% | 111% | 107% | 94.09% | 86.49% | 86.51% | Activity (A498): 105%; Activity (DU-145): 103%; Activity (MCF7): 101%; Activity (HL-60(TB)): 94.7%; Activity (K562): 99.2%; Activity (MOLT-4): 88.59%; Activity (MDA-MB-231): 97.02%; Activity [1]: 107%; Activity (MDA-MB-468): 104%; Activity (EKVX): 99.04%; Activity (NCI-H23): 105%; Activity (NCI-H460): 104%; Activity (HCT-116): 88.47%; Activity (HT-29): 89.43%; Activity (KM12): 104%
3 | Oc1ccc(/C=C/c2nc3ccccc3nc2SCc2nc3ccccc3[nH]2)cc1 | 91.53% | 82.46% | 111% | 97.81% | 95.29% | 86.88% | 77.99% | 100% | 96.11% | 102% | 95.26% | 71.03% | 102% | 102% | 93.62% | 76.71% | 106% | 94.78% | 107% | 85.96% | Activity (A498): 88.72%; Activity (DU-145): 97.51%; Activity (MCF7): 89.91%; Activity (HL-60(TB)): 84.38%; Activity (K562): 107%; Activity (MOLT-4): 75.47%; Activity (MDA-MB-231): 95.18%; Activity [1]: 110%; Activity (MDA-MB-468): 114%; Activity (EKVX): 92.68%; Activity (NCI-H23): 102%; Activity (NCI-H460): 95.51%; Activity (HCC 2998): 123%; Activity (HCT-116): 89.77%; Activity (HT-29): 86.49%; Activity (KM12): 98.91%
4 | CN(C)c1ccc(/C=C/c2nc3ccccc3nc2SCc2nc3ccccc3[nH]2)cc1 | 107% | 104% | 85.81% | 96.81% | 103% | 102% | 81.79% | 92.21% | 102% | 124% | 97.96% | 116% | 107% | 102% | 103% | 107% | 99.96% | 100% | 113% | 84.96% | Activity (A498): 88.48%; Activity (DU-145): 95.35%; Activity (MCF7): 77.51%; Activity (HL-60(TB)): 87.19%; Activity (K562): 105%; Activity (MOLT-4): 84.64%; Activity (MDA-MB-231): 89.23%; Activity [1]: 119%; Activity (MDA-MB-468): 109%; Activity (EKVX): 92.96%; Activity (NCI-H23): 102%; Activity (NCI-H460): 104%; Activity (HCC 2998): 90.32%; Activity (HCT-116): 87.81%; Activity (HT-29): 101%; Activity (KM12): 104%
5 | Oc1ccccc1/C=C/c1nc2ccccc2nc1SCc1nc2ccccc2[nH]1 | 81.66% | 93.22% | 97.28% | 76.6% | 78.17% | 83.19% | 41.14% | 70.2% | 81.04% | 95.95% | 68.43% | 59.92% | 81.53% | 86.09% | 69.99% | 56.68% | 87.29% | 78.21% | 43.48% | 49.71% | Activity (A498): 92.56%; Activity (DU-145): 76.88%; Activity (MCF7): 51.8%; Activity (HL-60(TB)): 26.78%; Activity (K562): 77.33%; Activity (MOLT-4): 57.51%; Activity (MDA-MB-231): 53.69%; Activity [1]: 48.8%; Activity (MDA-MB-468): 59.53%; Activity (EKVX): 60.4%; Activity (NCI-H23): 76.93%; Activity (NCI-H460): 80.34%; Activity (HCC 2998): 102%; Activity (HCT-116): 65.39%; Activity (HT-29): 83.56%; Activity (KM12): 77.92%
